Test: Toxicity liver stage against HepG2, at 10uM
Type: cell-based
Design: test concentration 10 uM, cell line HepG2-A16-CD81EGFP
Details: human, HepG2-A16-CD81EGFP cells; read-out: INHIBITION
How it was run: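 Uninfected HepG2-A16-CD81EGFP cells, 3 × 10^3 per well, 1536-well, plated on prespotted compound at 10 μM final, parasite-free screening media added to match infected plates; puromycin 10 μM positive, DMSO 0.5% negative; run in parallel with 48 h PbLuc assay at 37 °C, 5% CO2; viability by CellTiter-Glo luminescence, normalized to controls.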

Row | SMILES | cytotoxicity at 10 µM [%]
1 | Cc1n[nH]c(C)c1CC(=O)NCc1ccccc1Cl | 9.87
2 | CCOc1cc(CNc2nnn(C)n2)ccc1OCc1ccc(Cl)cc1 | 6.04
3 | CCN(CC)CCNC(=O)CCc1c(C)nn(-c2ccc(Cl)cc2)c1C | -5.93
4 | O=C1CSC(c2ccsc2)c2c(n(C3CCCC3)[nH]c2=O)N1 (stereo unspecified) | -11.6
5 | COCCn1ccc2c(C(=O)NC3CN4CCC3CC4)cccc21 (stereo unspecified) | -51.6
6 | COc1cn(CC(N)=O)c(CSc2nccc(C)n2)cc1=O | -12.1
7 | N#Cc1cccnc1OC1CCN(S(=O)(=O)c2ccc(F)c(Cl)c2)CC1 | 6.27
8 | Cc1nc(N(C)C)nc(C)c1NC(=O)c1ccccc1F | 41.7
9 | CC(=O)NCc1noc2c1CN(Cc1ccsc1)CC2 | -3.21
10 | Cc1ccc(NC(=O)c2nc3c(s2)CCCN3C(C)C)cn1 | 0.93
11 | Cc1cc(=O)n(CC(=O)NC(C)C)c(Nc2ccc(F)c(C)c2)n1 | 7.97
12 | CC(=O)Cn1nc(-c2ccccc2F)ccc1=O | 0.477
13 | CN(c1ncc(C(=O)NCc2ccccc2)c(N)n1)C1CCCCC1 | -4.31
14 | Cc1ccc(C)c(-c2csc(N)c2C#N)c1 | 5.47
15 | CCCn1c(NCCc2ccccc2)nc2c(C)nn(C)c2c1=O | 66.4
16 | CC(C)CN1CCN(C(=O)c2[nH]nnc2Nc2ccccc2F)CC1 | 18.7
17 | Cc1ccnn1CC(=O)Nc1cc(-c2ccncc2)[nH]n1 | -4.34
18 | Cc1cnc(Nc2cccc(C3CCCN3Cc3cn(C)nc3C)n2)s1 (stereo unspecified) | 13.2
19 | Cn1ccnc1-c1nc(NC2CCCC2)ncc1-c1cccc(F)c1 | 14.1
20 | Cn1cc(CN2CCCCC2c2ccc(-c3cccc(F)c3)nc2)cn1 (stereo unspecified) | 6.77
21 | O=C(COc1ccccc1F)N1CCCCC1c1ccn2ccnc2n1 (stereo unspecified) | -8.52
22 | O=C(c1cncs1)N1CCC(Cc2cnc3[nH]ccc3c2)CC1 | -3.94
23 | Cc1ccccc1-c1cncc(C2CCN(C3CCOCC3)CC2)n1 | -2.81

Row | SMILES | cytotoxicity at 10 µM [%]
24 | O=C(C1CCCC1)N1CCCC(c2cccc(-n3ccnc3)n2)C1 (stereo unspecified) | -5.52
25 | c1ccc(C2=NOC3(CCN(Cc4c[nH]c5ccccc45)CC3)C2)cc1 | 3.93
26 | NCCC(=O)N1CCC2(CC1)CN(C(=O)Cc1ccc(Cl)cc1)CCO2 | 2.24
27 | Cc1cc(C(=O)NCC(F)(F)F)c2c(C3CCNCC3)noc2n1 | 10.4
28 | Cc1ccc(-n2nnnc2SCN2CCCCC2=O)cc1C | -46.6
29 | Cc1cnn(CC2CN(c3ncnc4c3CCC4)CCO2)c1 (stereo unspecified) | 56.5
30 | COC(=O)NCC(=O)N1CCC(c2cc3ccccc3[nH]2)CC1 | -8.55
31 | CC(C)COc1cncc(NCc2nnc3ccccn23)n1 | 13.1
32 | CC(Cc1cccc(Cl)c1)NC(=O)NCc1ncnn1C (stereo unspecified) | 8.52
33 | CC(c1ccc(F)cc1F)N1CCN(CCN2CCCC2=O)CC1 (stereo unspecified) | -5.61
34 | Cc1cnn(C2CCCN(C(=O)c3cc[nH]n3)C2)c1 (stereo unspecified) | -18.3
35 | COc1ccc(C2CCN(CCCC#N)CC2)cc1 | -9.89
36 | O=C(NCc1nnc2ccccn12)N1CCOC(c2cccs2)C1 (stereo unspecified) | 1.64
37 | CC(C)c1ncc2c(n1)CN(c1ncnc3[nH]ccc13)CC2 | -3.28
38 | Cc1nc(C)c(S(=O)(=O)NC(=O)c2ccoc2)s1 | -6.91
39 | N#Cc1ccccc1N1CCCN(CC(=O)Nc2ccccc2Cl)CC1 | 1.11
40 | Fc1ccc(CNCc2nnc3n2CC(C(F)(F)F)CC3)c(F)c1 (stereo unspecified) | 0.411
41 | CSc1cc2c(cc1NC(=O)NCCn1ccnc1)OCCO2 | -8.28
42 | CCCn1cc(CNCC(c2ccc(C)s2)N2CCOCC2)cn1 (stereo unspecified) | -0.248
43 | COc1cc(CNC(C)c2cccc(Cl)c2)cc(OC)c1OC (stereo unspecified) | 5.02
44 | CCC(CNC(=O)c1ccccc1OC)N1CCc2ccccc2C1 (stereo unspecified) | 12
45 | CN(CCCc1n[nH]c(N)c1C#N)C(=O)Nc1cc(Cl)cc(Cl)c1 | 11.1
46 | CN(Cc1ccccc1)CC(C)(C)NC(=O)c1cnccn1 | 6.95

Row | SMILES | cytotoxicity at 10 µM [%]
47 | Cc1cccc(C(C)NCC2CCS(=O)(=O)CC2)c1 (stereo unspecified) | -2.67
48 | Cc1noc(OCc2ccc(C#N)cc2)n1 | -10.2
49 | OCc1cc2ccccc2nc1NCC1CCN(CC(F)(F)F)C1 (stereo unspecified) | -55.7
50 | CCc1noc(C(C)SCCS(C)(=O)=O)n1 (stereo unspecified) | 5.5
51 | CCNC(=O)N(C)C(c1cccnc1)C(C)C (stereo unspecified) | -10.2
52 | CSCc1cc(F)ccc1CNCc1ncc[nH]1 | 11.5
53 | CN1CCN(c2ccccc2NC(=O)NCCc2ccccc2)CC1 | -4.63
54 | CC(NCc1cccs1)c1ccc(OCc2nccn2C)cc1 (stereo unspecified) | -7.88
55 | CC1CN(C(=O)c2cscn2)c2ccccc2S1 (stereo unspecified) | 6.43
56 | Cc1ncc2c(n1)CCCC2NC(=O)c1ccccc1Cn1cncn1 (stereo unspecified) | -24.4
57 | CC(C)CC(C)N(C)C(=O)CCn1cccn1 (stereo unspecified) | 0.395
58 | Cc1oncc1C(=O)N1CC[C@H]2[C@H]1CCN2S(C)(=O)=O | -99.4
59 | Cn1ccnc1C(=O)NC[C@@H]1OC[C@H]2CN(S(C)(=O)=O)CC[C@H]21 | -99.3
60 | O=C(Cc1ccsc1)N1C[C@H]2CCC[C@@]2(COCc2ccccn2)C1 | -102
61 | c1csc(COC[C@H]2CCC[C@]23CN(Cc2ccoc2)CCO3)n1 | -67.3
62 | O=c1[nH][nH]cc1-c1ccnc(NCCc2cccc(O)c2)n1 | -7.83
63 | Cc1nc2c(c(NCCc3nccs3)n1)CCN(CC1CC1)CC2 | -1.38
64 | C[C@@H]1CN(C2CCN(Cc3cnc(-c4cccs4)nc3)CC2)C[C@H](C)O1 | -13.7
65 | COCCN(Cc1ccc(C)cc1)Cc1c[nH]cn1 | -42.3
66 | CSc1ccc(CN2CCC(CCC(=O)Nc3ccccc3)CC2)cc1 | 6.8
67 | CC(=O)N[C@H]1CN(S(=O)(=O)N(C)Cc2ccccc2)C[C@@H]1C1CC1 | -144
68 | CC(C)c1cc(CN(C)C(=O)C(C)N2CCc3ccccc3C2)no1 (stereo unspecified) | 4.24
69 | Nc1nc2c(c(NCc3ccc(C(=O)N4CCCC4)cc3)n1)CCCC2 | 21.1

Row | SMILES | cytotoxicity at 10 µM [%]
70 | COc1ccc(Oc2ccc(C(F)(F)F)cn2)cc1CN1CCCC1 | -5.62
71 | CC(Oc1ccc2c(c1)OCO2)C(=O)N1CCC(N2CCOCC2)CC1 (stereo unspecified) | -13.5
72 | COc1ccc(C(=O)C2CCCN(Cc3ccncc3)C2)cc1OC (stereo unspecified) | -0.677
73 | COCCN(C)C(=O)c1ccccc1-n1cccn1 | -4.57
74 | CCn1cc(CN2CCC(N3CCC(O)CC3)CC2)cc1C#N | 0.371
75 | CN(Cc1nccs1)C1CCN(c2cccc(-c3cscn3)c2)CC1 | -1.26
76 | Cn1ncc2c(N3CCCC4(CCNC4)C3)nc(C(C)(C)C)nc21 (stereo unspecified) | -45.8
77 | CCN(CCn1c(=O)oc2ccccc21)CC1CCOCC1 | -8.73
78 | COCc1cc(N2CCOC(c3ccc(Cl)c(Cl)c3)C2)ncn1 (stereo unspecified) | 0.635
79 | CCN(C)S(=O)(=O)NC(C)c1cnc(N(C)C2CCCCC2)nc1C (stereo unspecified) | -123
80 | Cc1cc(N2CCC(NC(C)Cc3ccsc3)CC2)nc(N)n1 (stereo unspecified) | 2.22
81 | CN(C)CCCNC(=O)c1ccc(N(C)S(C)(=O)=O)cc1Cl | -6.3
82 | COCC1(C(=O)N[C@H]2CN(c3nnc(C)s3)C[C@@H]2C2CC2)CCC1 | -129
83 | COc1ccc(-n2ncc(C(C)NC3Cc4ccccc4C3)c2C)cc1 (stereo unspecified) | -6.32
84 | NCC(=O)N1CCCC1c1ccc(C(=O)NCc2ccoc2)s1 (stereo unspecified) | 1.68
85 | COCCN1CCN(Cc2ccncc2)[C@H]2CS(=O)(=O)C[C@H]21 | -10.2
86 | c1cnc2c(C3CCN(Cc4ccsc4)CC3)n[nH]c2n1 | 1.34
87 | CCCN(C(=O)c1ccccn1)c1nc2c(s1)CCc1c-2cnn1C | 6.23
88 | CC1CN(C)CCN1C(=O)c1ccn(-c2ccccc2)n1 (stereo unspecified) | 0.533
89 | O=C(COCC(F)(F)F)NS(=O)(=O)c1ccc2c(c1)OCCCO2 | -6.8
90 | CCN(Cc1ccccc1)C(=O)CN1CCCC(Cn2cncn2)C1 (stereo unspecified) | 0.421
91 | Cc1nc(CN(C)C2CCN(CC3CCCCC3)C2)no1 (stereo unspecified) | -7.49
92 | CNC(=O)COc1ccccc1CNC1CCc2ncnn2C1 (stereo unspecified) | -13.6

Row | SMILES | cytotoxicity at 10 µM [%]
93 | Cc1cnn(CC2CN(c3ncnc4ccccc34)CCO2)c1 (stereo unspecified) | 6.57
94 | CCn1ncc2c1CCCC2NCC1=Cc2ccccc2OC1 (stereo unspecified) | -4.31
95 | CN1CCCc2cc(CNC(=O)c3ccncc3)ccc21 | 7.03
96 | Fc1ccc(F)c(CN2CCC(c3cc4ncccc4cn3)CC2)c1 | -5.14
97 | COCC1CC2(CCN(c3ccccn3)CC2)CN1C(C)C (stereo unspecified) | -110
98 | c1csc(CN2CCO[C@@H]3CN(C4CCOCC4)C[C@@H]3C2)c1 | -157
99 | Cc1ccsc1CN1C[C@@H]2COC[C@]2(CNC(=O)c2ccco2)C1 | -95.5
100 | C1CCC(CN2Cc3nnn(CC4CC4)c3C(COCC3CC3)C2)C1 (stereo unspecified) | 19.7
101 | CC1N(C)C(=O)COC12CCN(Cc1ccsc1)CC2 (stereo unspecified) | -5.24
102 | Cc1csc(CN2CCC[C@]3(C[C@@H](Oc4ccccn4)CO3)C2)n1 | -141
103 | COc1c(CNCc2ccc(C(=O)N3CCCC3)cc2)c(C)nn1C | -3.23
104 | Cc1ccc(C(=O)N2CCC3(CCN3Cc3ccc(F)cc3)C2)cn1 (stereo unspecified) | -116
105 | Cn1cnc2c1C(COCC1CC1)CN(Cc1ccc3c(c1)OCO3)C2 (stereo unspecified) | -12
106 | COc1ccccc1CN1CC[C@H]2C[C@H](C(=O)N3CCCC3)O[C@H]2C1 | -2.24
107 | Cn1ccnc1C(=O)N[C@@H]1CN(CC2CCOCC2)[C@@H]2CCCO[C@@H]21 | -97.8
108 | CN(C)C(=O)CC1CC2(CCN(Cc3ccsc3)CC2)c2ccccc21 (stereo unspecified) | 1.13
109 | O=C1C[C@H]2[C@@H](CCN2C(=O)Cc2ccsc2)N1Cc1cccnc1 | -0.331
110 | c1ccc(CNCC2Cn3nnc(-c4ccncc4)c3CO2)nc1 (stereo unspecified) | -1.99
111 | COc1no[n+]([O-])c1-c1ccccc1 | 8.2

Source: ChEMBL document CHEMBL4513216, “Probing the Open Global Health Chemical Diversity Library for Multistage-Active Starting Points for Next-Generation Antimalarials” (ACS Infect Dis, 2020)
